In ChEMBL document CHEMBL1155452, “Oncocin (VDKPPYLPRPRPPRRIYNR-NH2): a novel antibacterial peptide optimized against gram-negative human pathogens” (J Med Chem, 2010):
≈ marks a conversion by molar mass, not a printed value. Where a SMILES comes first, the peptide text is derived from it. [ ]: non-standard residue; d: D form. Orn = NCCC[C@H](N)C(=O)O

Key:
HeLa = test: Cytotoxicity against human HeLa cells at 600 ug/ml after 24 hrs by MTT assay; format: cell-based
Method in brief: (§1)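 HeLa (1.5 × 10^4/well, seeded overnight) or SH-SY5Y (2 × 10^4/well, differentiated 5 days with 10 μM trans-retinoic acid) in DMEM/Ham's F-12 with 5% or 15% FBS. Peptide added at 600 μg/mL for 24 h at 37 °C, 5% CO2. MTT 0.5 mg/mL for 4 h, then SDS/HCl for 16 h; A590 read against 650 nm. Normalized to PBS (100%); DMSO 12% as positive control.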

SH-SY5Y = test: Cytotoxicity against human SH-SY5Y cells at 600 ug/ml after 24 hrs by MTT assay; format: cell-based; method in brief: as §1
Escherichia coli [1] = test: Antimicrobial activity against Escherichia coli 70419002 after 20 hrs by broth microdilution method; format: functional; details: Escherichia coli, 70419002, 20 h
Method in brief: (§2)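 Pathogens grown overnight on Columbia agar. Colonies suspended in 0.9% saline to OD 0.1, diluted 1:300 in 1% TSB, final (1-2) × 10^5 cfu/well. Peptides 2-fold serially diluted in 1% TSB from 128 to typically 0.5 μg/mL. Incubation at 37 °C; A595 read after 20 ± 2 h. MIC is the lowest concentration with absorbance not above medium only. Triplicate.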

Escherichia coli [2] = test: Antimicrobial activity against Escherichia coli 70502001 after 20 hrs by broth microdilution method; format: functional; details: Escherichia coli, 70502001, 20 h; method in brief: as §2
Escherichia coli [3] = test: Antimicrobial activity against Escherichia coli Neumann after 20 hrs by broth microdilution method; format: functional; method in brief: as §2
Escherichia coli [4] = test: Antimicrobial activity against Escherichia coli 205024 after 20 hrs by broth microdilution method; format: functional; details: Escherichia coli, 205024, 20 h; method in brief: as §2
Escherichia coli [5] = test: Antimicrobial activity against Escherichia coli 455/7 after 20 hrs by broth microdilution method; format: functional; details: 455/7, 20 h; method in brief: as §2
Escherichia coli [6] = test: Antimicrobial activity against Escherichia coli 8474 after 20 hrs by broth microdilution method; format: functional; details: Escherichia coli, 8474, 20 h; method in brief: as §2
Klebsiella pneumoniae [7] = test: Antimicrobial activity against Klebsiella pneumoniae DSM 681 after 20 hrs by broth microdilution method; format: functional; details: DSM 681, 20 h; method in brief: as §2
Escherichia coli [8] = test: Antibacterial activity against Escherichia coli BL21 AI after 20 hrs by broth microdilution assay; format: functional
Method in brief: (§3)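 Nutrient-broth overnight cultures diluted in 1% TSB; E. coli BL21AI 7.5 × 10^5 cells/well, M. luteus ATCC 10240 2 × 10^6 cells/well. Peptides serially 2-fold diluted in 1% TSB from 128 to typically 0.5 μg/mL. Incubation at 37 °C; A595 read after 20 ± 2 h. MIC is the lowest concentration with absorbance not above medium only. Triplicate.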

Micrococcus luteus = test: Antibacterial activity against Micrococcus luteus ATCC 10240 after 20 hrs by broth microdilution assay; format: functional; details: ATCC 10240, 20 h; method in brief: as §3
Klebsiella pneumoniae [9] = test: Antimicrobial activity against Klebsiella pneumoniae 63 after 20 hrs by broth microdilution method; format: functional; details: Klebsiella pneumoniae, 63, 20 h
Method in brief: (§4)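 Pathogenic strains grown overnight on Columbia agar, colonies suspended in 0.9% saline to OD 0.1, diluted 1:300 in 1% TSB; final (1-2) × 10^5 cfu/well. Peptides 2-fold serially diluted in 1% TSB from 128 μg/mL, typically to 0.5 μg/mL. Incubated 37 °C, absorbance at 595 nm after 20 ± 2 h, in triplicate; MIC = lowest concentration with absorbance not exceeding medium only.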

Klebsiella pneumoniae [10] = test: Antimicrobial activity against Klebsiella pneumoniae 8085 after 20 hrs by broth microdilution method; format: functional; details: Klebsiella pneumoniae, 8085, 20 h; method in brief: as §2
Klebsiella pneumoniae [11] = test: Antimicrobial activity against Klebsiella pneumoniae ATCC 12657 after 20 hrs by broth microdilution method; format: functional; details: ATCC 12657, 20 h; method in brief: as §2
Klebsiella pneumoniae [12] = test: Antimicrobial activity against Klebsiella pneumoniae ATCC 27799 after 20 hrs by broth microdilution method; format: functional; details: ATCC 27799, 20 h; method in brief: as §4
Acinetobacter baumannii [13] = test: Antimicrobial activity against Acinetobacter baumannii ICB 14067 after 20 hrs by broth microdilution method; format: functional; details: ICB 14067, 20 h; method in brief: as §2
Acinetobacter baumannii [14] = test: Antimicrobial activity against Acinetobacter baumannii ICB 14072 after 20 hrs by broth microdilution method; format: functional; details: ICB 14072, 20 h; method in brief: as §2
Acinetobacter baumannii [15] = test: Antimicrobial activity against Acinetobacter baumannii ICB 14073 after 20 hrs by broth microdilution method; format: functional; details: ICB 14073, 20 h; method in brief: as §2
Acinetobacter baumannii [16] = test: Antimicrobial activity against Acinetobacter baumannii ICB 9250 after 20 hrs by broth microdilution method; format: functional; details: ICB 9250, 20 h; method in brief: as §2
Acinetobacter baumannii [17] = test: Antimicrobial activity against Acinetobacter baumannii M17 after 20 hrs by broth microdilution method; format: functional; details: M17, 20 h; method in brief: as §2
Enterobacter cloacae [18] = test: Antimicrobial activity against Enterobacter cloacae 34654 after 20 hrs by broth microdilution method; format: functional; details: Enterobacter cloacae, 34654, 20 h; method in brief: as §2
Enterobacter cloacae [19] = test: Antimicrobial activity against Enterobacter cloacae Ha088 after 20 hrs by broth microdilution method; format: functional; details: Ha088, 20 h; method in brief: as §2
Enterobacter cloacae [20] = test: Antimicrobial activity against Enterobacter cloacae Ha089 after 20 hrs by broth microdilution method; format: functional; details: Ha089, 20 h; method in brief: as §2
Enterobacter cloacae [21] = test: Antimicrobial activity against Enterobacter cloacae Ha185 after 20 hrs by broth microdilution method; format: functional; details: Ha185, 20 h; method in brief: as §4
Klebsiella pneumoniae [22] = test: Antimicrobial activity against Klebsiella pneumoniae 57 USA after 20 hrs by broth microdilution method; format: functional; method in brief: as §2
[23] = Stability in 100% mouse serum assessed as half life at 75 ug/ml by MALDI-TOF-MS analysis; format: ADME, cell-free
Method in brief: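 Peptide at 75 μg/mL final in pooled mouse serum (undiluted or 25% v:v aqueous), 37 °C. Triplicate aliquots taken at 0, 30, 60, 120 and 240 min and precipitated with 3% TCA on ice for 10 min. Supernatant neutralized with NaOH and analysed by RP-HPLC on C18 with TFA-containing gradient. Amounts expressed relative to 0 min; metabolites identified by MALDI-TOF-MS.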

Enterobacter cloacae [24] = test: Antimicrobial activity against Enterobacter cloacae Ha89 after 20 hrs by broth microdilution method; format: functional; details: Ha89, 20 h; method in brief: as §2
Proteus vulgaris [25] = test: Antimicrobial activity against Proteus vulgaris ICB 9081 after 20 hrs by broth microdilution method; format: functional; details: ICB 9081, 20 h; method in brief: as §2
Proteus vulgaris [26] = test: Antimicrobial activity against Proteus vulgaris ICB 9095 after 20 hrs by broth microdilution method; format: functional; details: ICB 9095, 20 h; method in brief: as §2
Stenotrophomonas [27] = test: Antimicrobial activity against Stenotrophomonas ICB 308054 after 20 hrs by broth microdilution method; format: functional; details: ICB 308054, 20 h; method in brief: as §2
Stenotrophomonas [28] = test: Antimicrobial activity against Stenotrophomonas ICB 7569 after 20 hrs by broth microdilution method; format: functional; details: ICB 7569, 20 h; method in brief: as §2
Escherichia coli [29] = test: Antimicrobial activity against Escherichia coli 70430001 after 20 hrs by broth microdilution method; format: functional; details: Escherichia coli, 70430001, 20 h; method in brief: as §2
Escherichia coli [30] = test: Antimicrobial activity against Escherichia coli 70329001 after 20 hrs by broth microdilution method; format: functional; details: Escherichia coli, 70329001, 20 h; method in brief: as §2
Pseudomonas aeruginosa [31] = test: Antimicrobial activity against Pseudomonas aeruginosa 70108001 after 20 hrs by broth microdilution method; format: functional; details: Pseudomonas aeruginosa, 70108001, 20 h; method in brief: as §4
Pseudomonas aeruginosa [32] = test: Antimicrobial activity against Pseudomonas aeruginosa 61118003 after 20 hrs by broth microdilution method; format: functional; details: Pseudomonas aeruginosa, 61118003, 20 h; method in brief: as §4
Pseudomonas aeruginosa [33] = test: Antimicrobial activity against Pseudomonas aeruginosa 60909001 after 20 hrs by broth microdilution method; format: functional; details: Pseudomonas aeruginosa, 60909001, 20 h; method in brief: as §4
Pseudomonas aeruginosa [34] = test: Antimicrobial activity against Pseudomonas aeruginosa 60811001 after 20 hrs by broth microdilution method; format: functional; details: Pseudomonas aeruginosa, 60811001, 20 h; method in brief: as §4
Pseudomonas aeruginosa [35] = test: Antimicrobial activity against Pseudomonas aeruginosa PAO1 after 20 hrs by broth microdilution method; format: functional; details: PAO1, 20 h; method in brief: as §4
Pseudomonas aeruginosa [36] = test: Antimicrobial activity against Pseudomonas aeruginosa ATCC 27853 after 20 hrs by broth microdilution method; format: functional; details: ATCC 27853, 20 h; method in brief: as §4
Pseudomonas aeruginosa [37] = test: Antimicrobial activity against Pseudomonas aeruginosa Walter after 20 hrs by broth microdilution method; format: functional; method in brief: as §4
Pseudomonas aeruginosa [38] = test: Antimicrobial activity against Pseudomonas aeruginosa DSM 3227 after 20 hrs by broth microdilution method; format: functional; details: DSM 3227, 20 h; method in brief: as §4
Stenotrophomonas [39] = test: Antimicrobial activity against Stenotrophomonas ICB 7789 after 20 hrs by broth microdilution method; format: functional; details: ICB 7789, 20 h; method in brief: as §2

H-GKPRPYSPRPTSHPRPIRV-OH [DROSOCIN]
Activity (HeLa): Non-toxic
Activity (SH-SY5Y): Non-toxic

CC[C@H](C)[C@H](NC(=O)[C@H](CCCN)NC(=O)[C@H](CCCNC(=N)N)NC(=O)[C@@H]1CCCN1C(=O)[C@@H]1CCCN1C(=O)[C@H](CCCNC(=N)N)NC(=O)[C@@H]1CCCN1C(=O)[C@H](CCCNC(=N)N)NC(=O)[C@@H]1CCCN1C(=O)[C@H](CC(C)C)NC(=O)[C@H](Cc1ccc(O)cc1)NC(=O)[C@@H]1CCCN1C(=O)[C@@H]1CCCN1C(=O)[C@H](CCCCN)NC(=O)[C@H](CC(=O)O)NC(=O)[C@@H](N)C(C)C)C(=O)N[C@@H](Cc1ccc(O)cc1)C(=O)N[C@@H](CC(N)=O)C(=O)N[C@@H](CCCN)C(N)=O (H-VDKPPYLPRPRPPR[Orn]IYN[Orn]-NH2)
MIC (Escherichia coli [1]): 2 µg/mL (≈ 0.867 µM)
MIC (Escherichia coli [2]): 1 µg/mL (≈ 0.434 µM)
MIC (Escherichia coli [3]): 0.5 µg/mL (≈ 0.217 µM)
MIC (Escherichia coli [4]): 1 µg/mL (≈ 0.434 µM)
MIC (Escherichia coli [5]): 0.5 µg/mL (≈ 0.217 µM)
MIC (Escherichia coli [6]): 0.5 µg/mL (≈ 0.217 µM)
MIC (Klebsiella pneumoniae [7]): 0.5 µg/mL (≈ 0.217 µM)
MIC (Escherichia coli [8]): 8 µg/mL (≈ 3.47 µM)
MIC (Micrococcus luteus): 8 µg/mL (≈ 3.47 µM)
MIC (Klebsiella pneumoniae [9]): 2 µg/mL (≈ 0.867 µM)
MIC (Klebsiella pneumoniae [10]): 0.5 µg/mL (≈ 0.217 µM)
MIC (Klebsiella pneumoniae [11]): 0.5 µg/mL (≈ 0.217 µM)
MIC (Klebsiella pneumoniae [12]): 1 µg/mL (≈ 0.434 µM)
MIC (Acinetobacter baumannii [13]): 1 µg/mL (≈ 0.434 µM)
MIC (Acinetobacter baumannii [14]): 1 µg/mL (≈ 0.434 µM)
MIC (Acinetobacter baumannii [15]): 1 µg/mL (≈ 0.434 µM)
MIC (Acinetobacter baumannii [16]): 0.5 µg/mL (≈ 0.217 µM)
MIC (Acinetobacter baumannii [17]): 1 µg/mL (≈ 0.434 µM)
MIC (Enterobacter cloacae [18]): 0.5 µg/mL (≈ 0.217 µM)
MIC (Enterobacter cloacae [19]): 0.25 µg/mL (≈ 0.108 µM)
MIC (Enterobacter cloacae [20]): 0.25 µg/mL (≈ 0.108 µM)
MIC (Enterobacter cloacae [21]): 0.5 µg/mL (≈ 0.217 µM)
MIC (Klebsiella pneumoniae [22]): 0.5 µg/mL (≈ 0.217 µM)
half-life at 75 ug/ml [23]: 3 h
Activity (HeLa): Non-toxic
Activity (SH-SY5Y): Non-toxic
MIC (Enterobacter cloacae [24]): 0.25 µg/mL (≈ 0.108 µM)
MIC (Proteus vulgaris [25]): 8 µg/mL (≈ 3.47 µM)
MIC (Proteus vulgaris [26]): 4 µg/mL (≈ 1.73 µM)
MIC (Stenotrophomonas [27]): 32 µg/mL (≈ 13.9 µM)
MIC (Stenotrophomonas [28]): 16 µg/mL (≈ 6.94 µM)
MIC (Escherichia coli [29]): 0.5 µg/mL (≈ 0.217 µM)
MIC (Escherichia coli [30]): 1 µg/mL (≈ 0.434 µM)
MIC (Pseudomonas aeruginosa [31]): 2 µg/mL (≈ 0.867 µM)
MIC (Pseudomonas aeruginosa [32]): 1 µg/mL (≈ 0.434 µM)
MIC (Pseudomonas aeruginosa [33]): 1 µg/mL (≈ 0.434 µM)
MIC (Pseudomonas aeruginosa [34]): 2 µg/mL (≈ 0.867 µM)
MIC (Pseudomonas aeruginosa [35]): 2 µg/mL (≈ 0.867 µM)
MIC (Pseudomonas aeruginosa [36]): 2 µg/mL (≈ 0.867 µM)
MIC (Pseudomonas aeruginosa [37]): 4 µg/mL (≈ 1.73 µM)
MIC (Pseudomonas aeruginosa [38]): 4 µg/mL (≈ 1.73 µM)
MIC (Stenotrophomonas [39]): 32 µg/mL (≈ 13.9 µM)

H-VDKPPYLPRPRPPRRIYNRN-NH2
MIC (Escherichia coli [8]): 16 µg/mL
MIC (Micrococcus luteus): 128 µg/mL

H-VDKPPYLPRPHPPRRIYNNR-OH
MIC (Escherichia coli [8]): 64 µg/mL
MIC (Micrococcus luteus): 32 µg/mL
